Source: ChEMBL document CHEMBL1152861, “Synthesis and serotonin receptor activity of the arylpiperazine alkyl/propoxy derivatives of new azatricycloundecanes” (Eur J Med Chem, 2009)
Calls of active or inactive are those of the source. The rule behind the calls is not given here.

Assays:
[1] = target: T1, 5-hydroxytryptamine receptor 1A (Rattus norvegicus, UniProt P19327); assay: Displacement of [3H]8-OH-DPAT from 5HT1A receptor in rat hippocampal membranes; assay type: cell membranes, Hippocampus, Membrane
T1 sequence (P19327 whole entry): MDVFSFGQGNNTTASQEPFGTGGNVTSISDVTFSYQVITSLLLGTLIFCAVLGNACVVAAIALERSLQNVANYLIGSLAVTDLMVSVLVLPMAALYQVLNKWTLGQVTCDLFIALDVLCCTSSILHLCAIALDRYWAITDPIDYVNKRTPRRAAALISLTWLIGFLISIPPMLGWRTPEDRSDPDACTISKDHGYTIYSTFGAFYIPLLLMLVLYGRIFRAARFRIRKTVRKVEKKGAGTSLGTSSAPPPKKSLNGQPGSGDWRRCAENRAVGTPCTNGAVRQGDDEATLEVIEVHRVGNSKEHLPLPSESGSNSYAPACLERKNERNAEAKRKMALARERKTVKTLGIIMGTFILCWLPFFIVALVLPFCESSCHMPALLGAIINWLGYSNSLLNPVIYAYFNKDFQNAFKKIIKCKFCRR

[2] = target: 5-hydroxytryptamine receptor 2A (Homo sapiens, UniProt P28223); assay: Displacement of [3H]ketanserin from 5HT2A receptor
Chain of 5-hydroxytryptamine receptor 2A (P28223 whole entry): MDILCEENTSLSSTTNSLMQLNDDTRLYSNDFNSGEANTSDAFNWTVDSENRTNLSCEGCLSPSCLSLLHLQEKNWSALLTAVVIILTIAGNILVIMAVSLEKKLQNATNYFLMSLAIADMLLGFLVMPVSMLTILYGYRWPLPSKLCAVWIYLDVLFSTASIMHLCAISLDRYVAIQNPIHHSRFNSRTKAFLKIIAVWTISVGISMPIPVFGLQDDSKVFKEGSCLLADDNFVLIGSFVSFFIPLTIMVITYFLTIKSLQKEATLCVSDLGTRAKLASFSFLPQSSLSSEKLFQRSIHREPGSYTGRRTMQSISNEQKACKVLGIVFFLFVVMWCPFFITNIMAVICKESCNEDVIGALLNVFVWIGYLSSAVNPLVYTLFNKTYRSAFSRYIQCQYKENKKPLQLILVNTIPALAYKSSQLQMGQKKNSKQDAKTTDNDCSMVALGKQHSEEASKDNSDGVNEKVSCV

Mus musculus [3] = assay: Effect on spontaneous locomotor activity in Albino Swiss mouse administered intraperitoneally dose equivalent to 0.1 of LD50 after 30 mins measured for 60 min by automatic photoresistor actometer
Mus musculus [4] = assay: Anxiolytic activity in Albino Swiss mouse assessed as number of punished crossing administered intraperitoneally dose equivalent to 0.1 of LD50 after 30 mins measured for 1 min by four-plate test; assay type: functional, organism-based
How it was run: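 Male Albino Swiss mice (20-24 g), 8 per group, received ip compound in 1% Tween 80 (0.1 mL/10 g) at a dose equal to 0.1 of LD50; vehicle controls. Four-plate test 30 min later; punished crossings counted over 1 min.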

Mus musculus [5] = assay: Neurotoxicity in Albino Swiss mouse administered intraperitoneally dose equivalent to 0.1 of LD50 after 30 mins measured for 1 min by chimney test; assay type: toxicity, organism-based; conditions: in vivo, ip
How it was run: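 Male Albino Swiss mice (20-24 g), i.p. suspension in 1% Tween 80 at 0.1 mL/10 g body weight, with vehicle controls and 8 mice per group. Tested 30 min post-dose by having mice climb backwards up a plastic tube (3 cm inner diameter, 25 cm long). Failing three tasks within 60 s scored as motor impairment, reported as % of animals failing.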

Mus musculus [6] = assay: Antidepressive activity in Albino Swiss mouse assessed as total immobility time at 15 mg/kg, ip after 30 mins measured for 4 mins by forced swimming test; assay type: functional; conditions: route intraperitoneal
How it was run: (§1)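 Forced swimming test in male Albino Swiss mice (20-24 g), 8 per group. Compounds given ip as suspensions in 1% Tween 80, 0.1 mL/10 g, at doses of 0.1-0.00635 of LD50, 30 min before test; imipramine 15 mg/kg ip as reference; controls got vehicle. Mice swam 6 min in a glass cylinder with 15 cm of 25 °C water; total immobility time scored; mean ± SEM.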

Mus musculus [7] = assay: Antidepressive activity in Albino Swiss mouse assessed as total immobility time at 10 mg/kg, ip after 30 mins measured for 4 mins by forced swimming test; assay type: functional; conditions: route intraperitoneal; how it was run: as §1
Mus musculus [8] = assay: Antidepressive activity in Albino Swiss mouse assessed as total immobility time at 20 mg/kg, ip after 30 mins measured for 4 mins by forced swimming test; assay type: functional; conditions: route intraperitoneal; how it was run: as §1
Mus musculus [9] = assay: Antidepressive activity in Albino Swiss mouse assessed as total immobility time at 1.25 mg/kg, ip after 30 mins measured for 4 mins by forced swimming test; assay type: functional; conditions: route intraperitoneal; how it was run: as §1
Mus musculus [10] = assay: Antidepressive activity in Albino Swiss mouse assessed as total immobility time at 2.5 mg/kg, ip after 30 mins measured for 4 mins by forced swimming test; assay type: functional; conditions: route intraperitoneal; how it was run: as §1
Mus musculus [11] = assay: Antidepressive activity in Albino Swiss mouse assessed as total immobility time at 5 mg/kg, ip after 30 mins measured for 4 mins by forced swimming test; assay type: functional; conditions: route intraperitoneal; how it was run: as §1
[12] = Selectivity ratio of Ki for 5HT2A receptor to Ki for rat 5HT1A receptor

Structure (SMILES) | Ki [1] | Ki [2] | Activity (Mus musculus [3]) | Activity (Mus musculus [4]) | Activity (Mus musculus [5]) | other results
CC1CC2(C)CC(=O)C1C1C(=O)N(CCCCN3CCN(c4ccccn4)CC3)C(=O)C12 (configuration not stated) | 202 nM | 577 nM | – | – | – | –
CC1CC2(C)CC(=O)C1C1C(=O)N(CCCCN3CCN(c4ncccn4)CC3)C(=O)C12 (configuration not stated) | 1520 nM | 3380 nM | – | – | – | –
COc1ccccc1N1CCN(CCCON2C(=O)C3C4C(C)=CC(OC(C)=O)(CC4C)C3C2=O)CC1 (configuration not stated) | 27 nM | 681 nM | inactive | inactive | Not Active | –
CC(=O)OC12C=C(C)C(C(C)C1)C1C(=O)N(CCCCN3CCN(c4ncccn4)CC3)C(=O)C12 (configuration not stated) | 800 nM | 6020 nM | – | – | – | –
CC(=O)OC12C=C(C)C(C(C)C1)C1C(=O)N(CCCCN3CCN(c4ccccc4)CC3)C(=O)C12 (configuration not stated) | 34 nM | 286 nM | inactive | inactive | Not Active | –
CC(=O)OC12C=C(C)C(C(C)C1)C1C(=O)N(CCCCN3CCN(Cc4ccccc4)CC3)C(=O)C12 (configuration not stated) | 1420 nM | 9720 nM | – | – | – | –
CC1CC2(C)CC(=O)C1C1C(=O)N(CCCCN3CCN(c4ccc(F)cc4)CC3)C(=O)C12 (configuration not stated) | 521 nM | 102 nM | inactive | inactive | Not Active | –
COc1ccccc1N1CCN(CCCCN2C(=O)C3C4C(=O)CC(OC(C)=O)(CC4(C)C)C3C2=O)CC1 (configuration not stated) | 22 nM | 770 nM | – | – | – | –
CC(=O)OC12C=C(C)C(C(C)C1)C1C(=O)N(CCCN3CCN(c4ccccc4)CC3)C(=O)C12 (configuration not stated) | 294 nM | 575 nM | – | – | – | –
CC1CC2(C)CC(=O)C1C1C(=O)N(OCCCN3CCN(c4cccc(Cl)c4)CC3)C(=O)C12 (configuration not stated) | 92 nM | 110 nM | inactive | inactive | Not Active | –
CC(=O)OC12C=C(C)C(C(C)C1)C1C(=O)N(OCCCN3CCN(c4ccccc4)CC3)C(=O)C12 (configuration not stated) | 115 nM | 375 nM | inactive | inactive | Not Active | –
CC1CC2(C)CC(=O)C1C1C(=O)N(CCCN3CCN(c4ccccc4)CC3)C(=O)C12 (configuration not stated) | 344 nM | 292 nM | – | – | – | –
COc1ccccc1N1CCN(CCCN2C(=O)C3C4C(C)=CC(OC(C)=O)(CC4C)C3C2=O)CC1 (configuration not stated) | 35 nM | 1020 nM | inactive | inactive | Not Active | –
CC1CC2(C)CC(=O)C1C1C(=O)N(CCCCN3CCN(Cc4ccccc4)CC3)C(=O)C12 (configuration not stated) | 2730 nM | 2090 nM | – | – | – | –
CC1CC2(C)CC(=O)C1C1C(=O)N(OCCCN3CCN(c4ccccc4)CC3)C(=O)C12 (configuration not stated) | 616 nM | 300 nM | – | – | – | –
CCOC12CCC(C(=O)C1)C1C(=O)N(CCCCN3CCN(c4ccccc4OC)CC3)C(=O)C12 (configuration not stated) | 26 nM | 2790 nM | – | – | – | –
CC(=O)OC12C=C(C)C(C(C)C1)C1C(=O)N(CCCCN3CCN(c4ccc(F)cc4)CC3)C(=O)C12 (configuration not stated) | 286 nM | 170 nM | – | – | – | –
CC(=O)OC12C=C(C)C(C(C)C1)C1C(=O)N(CCCCN3CCN(c4ccccn4)CC3)C(=O)C12 (configuration not stated) | 97 nM | 965 nM | inactive | inactive | Not Active | –
COc1ccccc1N1CCN(CCCCN2C(=O)C3C4C(=O)CC(C)(CC4C)C3C2=O)CC1 (configuration not stated) | 25 nM | 522 nM | inactive | inactive | Not Active | –
CN(C)CCCN1c2ccccc2CCc2ccccc21 [IMIPRAMINE] | – | – | – | – | – | Time (Mus musculus [6]): 69.5 s
CC(=O)OC12C=C(C)C(C(C)C1)C1C(=O)N(OCCCN3CCN(c4ccccc4F)CC3)C(=O)C12 (configuration not stated) | 80 nM | 1070 nM | inactive | inactive | Not Active | Time (Mus musculus [7]): 27.5 s; Time (Mus musculus [8]): 18.4 s; Time (Mus musculus [9]): 114.3 s; Time (Mus musculus [10]): 56.8 s; Time (Mus musculus [11]): 48.3 s
COc1ccccc1N1CCN(CCCCN2C(=O)C3C4C(C)=CC(OC(C)=O)(CC4C)C3C2=O)CC1 (configuration not stated) | 10 nM | 737 nM | inactive | inactive | Not Active | Ratio Ki [12]: 74; Time (Mus musculus [7]): 71.7 s; Time (Mus musculus [11]): 113.8 s
COc1ccccc1N1CCN(CCCON2C(=O)C3C4C=CC(OC)(CC4)C3C2=O)CC1 (configuration not stated) | 31 nM | 1390 nM | – | – | – | –
COc1ccccc1N1CCN(CCCON2C(=O)C3C4C(=O)CC(C)(CC4C)C3C2=O)CC1 (configuration not stated) | 124 nM | 637 nM | inactive | inactive | Not Active | Time (Mus musculus [7]): 31.2 s; Time (Mus musculus [8]): 29.4 s; Time (Mus musculus [9]): 123.7 s; Time (Mus musculus [10]): 83.5 s; Time (Mus musculus [11]): 63.5 s
CC1CC2(C)CC(=O)C1C1C(=O)N(OCCCN3CCN(c4ccccc4F)CC3)C(=O)C12 (configuration not stated) | 331 nM | 910 nM | – | – | – | –
COc1ccccc1N1CCN(CCCN2C(=O)C3C4C(=O)CC(C)(CC4C)C3C2=O)CC1 (configuration not stated) | 44 nM | 429 nM | inactive | inactive | Not Active | –
CC(=O)OC12C=C(C)C(C(C)C1)C1C(=O)N(OCCCN3CCN(c4ccccn4)CC3)C(=O)C12 (configuration not stated) | 200 nM | 1840 nM | – | – | – | –
CC(=O)OC12C=C(C)C(C(C)C1)C1C(=O)N(OCCCN3CCN(c4cccc(Cl)c4)CC3)C(=O)C12 (configuration not stated) | 37 nM | 376 nM | inactive | inactive | Not Active | –
CC1CC2(C)CC(=O)C1C1C(=O)N(CCCCN3CCN(c4ccccc4)CC3)C(=O)C12 (configuration not stated) | 50 nM | 181 nM | inactive | inactive | Not Active | –
